# From PubChem BioAssay AID573 (SRMLSC, 2007)
# Among all 65,000 compounds or so, about 1,400 (2.2%) were called active.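 The calls were made as follows: active = growth inhibition at or above a cutoff equal to the mean over every tested compound plus 3 SD (cut at about 60% in these data); inactive = the rest.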 The full list was thinned out, with actives kept by preference.
# Assay: E. coli ΔtolC antibacterial growth inhibition – strain BW25113 ΔtolC::kan, 384-well, primary screen (AID 573);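 also: growth measured after 20 h incubation at 37 °C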
# Settings: E. coli BW25113 tolC mutant growth, OD615; active compounds read high; concentration not given here
# Summary of the method: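 Assay system: tolC-deleted E. coli BW25113. Medium: kanamycin-containing LB broth (50 µg/mL). Dosing: 10 µM final, single dose. Timing: bacterial growth with compound for 20 h at 37 °C. Detection: A615 absorbance measurement. Read-out basis: growth inhibition in percent.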
row,SMILES,growth inhibition
1,Cn1c(C(=O)N2CCC(C(=O)N3CCC4(CC3)OCCO4)CC2)cc2sccc21,3.04% (inactive)
2,CCC(=NCCCO)c1c(O)n(-c2ccc(OC)cc2)c(=O)[nH]c1=O,-12.6% (inactive)
3,CCN1c2nc3c(C)cccn3c(=O)c2CC2(C(=O)N(C)C(=O)N(C)C2=O)C1C (stereo not given),-0.7% (inactive)
4,C=Cn1ccnc1P(=S)(c1cc(N(CC)CC)ns1)c1nccn1C=C,8.14% (inactive)
5,CCC(=NCc1ccco1)c1c(O)n(Cc2ccccc2)c(=O)[nH]c1=O,7.19% (inactive)
6,CCCCCCN=C(CC)c1c(O)n(CCCC)c(=O)[nH]c1=O,90.2% (active)
7,CCCC(C)n1[nH]c(=O)c2c1NC(=O)CSC2c1ccc(OC)c(OC)c1 (stereo not given),-7.28% (inactive)
8,CCOC(=O)c1c(-c2ccccc2)oc2ccc(OC(=O)N(C)C)cc12,96.5% (active)
9,c1cncc(CNC2=NCCC2)c1,-5.19% (inactive)
10,C/C(CCc1c[nH]c2ccccc12)=N\O,-11.1% (inactive)
